Source: ChEMBL document CHEMBL4808178 (J Med Chem, 2021)
Activity calls are given as the source filed them. The calls are words filed in the database; no cut-off is given here.

Tests used:
PC-3 = test: Cytotoxicity against human PC3 cells assessed as reduction in cell viability incubated for 72 hrs by MTT assay; format: functional, cell-based; details: PC-3, 72 h
Outline: (§1)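 About 5 × 10³ cells/well, seeded overnight at 37 °C, 5% CO₂, in DMEM or RPMI-1640 with 10% FBS and antibiotics. DMSO-dissolved compounds diluted in medium, exposure 72 h.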

T-24 = test: Cytotoxicity against human T24 cells assessed as reduction in cell viability incubated for 72 hrs by MTT assay; format: functional, cell-based; details: T-24, 72 h; outline: as §1
HCT-116 [1] = test: Inhibition of cell stemness in human HCT116 cells assessed as reduction in SOX2 mRNA transcription levels at 20 uM after 24 hrs by RT-qPCR analysis; format: functional, cell-based
Outline: (§2)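 Sorted ALDH⁺ HCT-116 cells treated 24 h; TRIZOL RNA, one-step RT-qPCR (RT 10 min 55 °C; 95 °C 1 min; 39 cycles 95 °C 10 s/60 °C 30 s) with melting-curve check; β-actin reference; fold change by 2^−ΔΔCt; t test, mean ± SD, n = 3.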

HCT-116 [2] = test: Inhibition of cell stemness in human HCT116 cells assessed as reduction in Nanog mRNA transcription levels at 20 uM after 24 hrs by RT-qPCR analysis; format: functional, cell-based; outline: as §2
HCT-116 [3] = test: Inhibition of cell stemness in human HCT116 cells assessed as reduction in size of tumor spheres at 5 uM after 10 days by microscopic analysis; format: functional, cell-based; details: time 10.0 day
Outline: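 Sorted ALDH⁺ HCT-116 cells, 800/well, in serum-free DMEM with B27 (1:50), EGF 20 ng/mL, β-FGF 10 ng/mL; co-incubated with compound (5 μM) or DMSO vehicle for 10 days; sphere number, diameter and morphology scored from microscopy images; mean ± SD, n = 3.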

HCT-116 [4] = test: Effect on Wnt/beta-Catenin signaling in human HCT116 cells assessed as reduction in S100A4 mRNA level at 20 uM after 24 hrs by RT-qPCR analysis; format: functional, cell-based
Outline: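 HCT-116 cells treated 24 h; total RNA by TRIZOL, one-step RT-qPCR: 55 °C 10 min, 95 °C 1 min, then 39 cycles of 95 °C 10 s and 60 °C 30 s, with melting-curve and no-template controls. β-Actin as internal standard; relative expression by 2^−ΔΔCt, mean ± SD (n = 3).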

HCT-116 [5] = test: Induction of apoptosis in human HCT116 cells assessed as early apoptotic cells at 10 uM after 24 hrs by annexin V-FITC/propidium iodide staining based flow cytometry (reference value: 1%); format: functional
HCT-116 [6] = test: Induction of apoptosis in human HCT116 cells assessed as necrotic cells at 10 uM after 24 hrs by annexin V-FITC/propidium iodide staining based flow cytometry (reference value: 5.6%); format: functional
HCT-116 [7] = test: Induction of apoptosis in human HCT116 cells assessed as early apoptotic cells at 20 uM after 24 hrs by annexin V-FITC/propidium iodide staining based flow cytometry (reference value: 1%); format: functional
HCT-116 [8] = test: Induction of cell cycle arrest in human HCT116 cells assessed as accumulation at S phase at 20 uM after 24 hrs by propidium iodide-staining based flow cytometry (reference value: 36.43%); format: functional
HCT-116 [9] = test: Induction of apoptosis in human HCT116 cells assessed as increase in Cyt c protein expression at 20 uM incubated for 24 hrs by Western blot analysis; format: functional, cell-based
Outline: (§3)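 HCT-116 cells at 2 × 10⁵ cells/mL in DMEM/10% FBS, grown 12 h at 37 °C, then treated 24 h (vehicle DMSO). Lysates quantified by BCA, run on 10% SDS-PAGE, PVDF transfer, blocked in 5% milk/TBST, primary antibodies 4 °C overnight, HRP secondary 2 h, chemiluminescent detection; normalized to β-actin, n = 3.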

HCT-116 [10] = test: Induction of apoptosis in human HCT116 cells assessed as down regulation of total PARP at 20 uM incubated for 24 hrs by Western blot analysis; format: functional, cell-based; outline: as §3
HCT-116 [11] = test: Induction of apoptosis in human HCT116 cells assessed as upregulation of cleaved caspase 3 level at 20 uM incubated for 24 hrs by Western blot analysis; format: functional, cell-based; outline: as §3
[12] = Half life in Sprague-Dawley rat at 25 mg/kg, po measured up to 48 hrs by LC-MS/MS analysis; format: ADME, organism-based; details: in vivo
Outline: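 Overnight-fasted male SD rats (about 250−270 g), three per group, single oral 25 mg/kg; test compound suspended in 5% CMC-Na, control as sodium salt in phosphate buffer. Blood sampled 0.25–48 h, plasma by centrifugation, stored −40 °C, quantified by LC−MS/MS against plasma standard curve (3–3000 ng/mL) with internal standard; model-fitted PK parameters.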

[13] = Toxicity in BALB/c mouse xenografted with human HCT116 cells assessed as effect on lung tissue at 60 to 90 mg/kg, po administered twice daily for 4 weeks and measured every 3 days by HE staining based assay; format: organism-based, HCT-116; details: in vivo, 672 h, dose 60-90 mg/kg
Outline: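 Male 5-week BALB/c nude mice (16−18 g), 0.2 mL of 5 × 10⁷ cells/mL HCT-116 injected into right armpit; at ~100 mm³ randomized, 5/group; intragastric 60 or 90 mg/kg twice daily for 4 weeks; tumor volume and body weight every 3 days; after sacrifice heart, liver, spleen, lung, kidney HE-stained.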

half-life [12]: 6.67 h
Compound: O=C(NCCO)c1ccc2c(c1)nc(Nc1cccc(Cl)c1)c1ccncc12
IC50 (PC-3): 4.53 µM | IC50 (T-24): 6.1 µM | inhibition (HCT-116 [1]): Active | inhibition (HCT-116 [2]): Active | inhibition (HCT-116 [3]): Active | Activity (HCT-116 [4]): Active | Activity (HCT-116 [5]): 12.6% | Activity (HCT-116 [6]): 7.6% | Activity (HCT-116 [7]): 22.5% | Activity (HCT-116 [8]): 5.36% | Activity (HCT-116 [9]): Active | Activity (HCT-116 [10]): Active | Activity (HCT-116 [11]): Active | Activity [13]: Non-Toxic
